The full list was thinned out, with hits kept by preference.
Lung fibro prol: blocks proliferation of human lung fibroblasts. 85,000 tested, 1.1% active. LL 47 human lung fibroblast viability, ATP luminescence; active compounds read low. viability, % at 10 µM. AID 719;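 active means viability at or below 50% in the single dose screen; inactive means viability above 50%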;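 further: compound exposure lasted 72 h before the ATP readout; 100% = median luminescence of untreated cell-only wells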
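Material: Human LL 47 lung fibroblast cells | Input: 1,150 cells/well | Buffer or medium: IMEM plus 15% FBS | Compound dosing: 0.1% DMSO in all compound wells | Times: Overnight cell rest, 72 h compound treatment at 37 °C | Signal: CellTiter-Glo luminescence measuring cellular ATP | Measure: % viability versus median cells-only luminescence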
HUVEC prolif 384: inhibitors of human endothelial cell proliferation; HUVEC proliferation, CellTiter-Glo luminescence, 72 h; active compounds read low; viability, % at 10 µM (by protocol); 86,000 tested, 1.1% active; AID 648;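 active means viability at or below 30%; inactive means viability above 30%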;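 further: 100% = median luminescence of DMSO-only cell control wells on each plate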
bCat KO growth: beta-catenin-lacking colon tumor cell growth suppression. HCT116 beta-catenin knockout viability, CellTiter-Glo, 60 h; active compounds read low. 140,000 tested, 1.5% active. AID 818. viability, % at 10 µM;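 active means viability at or under a set limit, the compound median less 4 SD, cut at about 6% in these data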;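 further: 0% = Hyamine 1622 control at 20 µM and 100% = untreated cell control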
H69AR growth 86K: growth inhibitors of human H69AR lung tumor cells. AID 598. H69AR lung tumor viability, ATP luminescence, 72 h; active compounds read low. 85,000 tested, 6% active. viability, % at 10 µM;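 active means viability at or below 40%; inactive means viability above 40%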;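 further: multidrug resistant small cell line overexpressing MRP-1 efflux transporter; 100% = mean luminescence of untreated control wells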
PTEN del growth: suppresses growth of cells with PTEN deletion. HCT116 PTEN-null viability, CellTiter-Glo, 60 h; active compounds read low. 140,000 tested, 1.2% active. viability, % at 10 µM. AID 827;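 active means viability at or below a set limit, 4 SD under the median of all tested compounds, cut at about 3.7% in these data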;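 further: PTEN knockout HCT116 line with beta catenin targeted HCT116 as companion control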
* = called active by the depositor; / = not tested or not shown.

SMILES	Lung fibro prol	HUVEC prolif 384	bCat KO growth	H69AR growth 86K	PTEN del growth
CC(C)(C)OC(=O)N[C@@H](Cc1ccccc1)c1nnc(SCC(=O)c2ccc(Cl)cc2)o1	29*	46	81	47	79
O=C(Cn1cnc2sc(-c3ccccc3)cc2c1=O)NCCc1ccccc1	69	39	7	26*	10
C(=C\c1nc(N2CCCCCC2)c2ccccc2n1)/c1ccccc1	/	/	3.3*	/	8
C=CCn1c(SCC(=O)Nc2ccc(-c3nc4ccc(C)cc4s3)cc2)nnc1-c1ccccc1	/	/	100	/	90
Cc1ccc(N/C=C/C(=O)c2sc(-c3ccccc3)nc2C)cc1	/	/	66	/	62
COc1cccc(-c2nn(-c3ccccc3)cc2C(=O)Nc2nccs2)c1	90	81	74	36*	76
CNC(=O)c1cc2c(=O)n3cccc(C)c3nc2n1C	90	80	/	75	/
CCOC(=O)COc1ccc(S(=O)(=O)Nc2ccc3c(c2)OCO3)cc1	63	41	112	100	99
Cc1ccccc1-c1nnc2s/c(=C\c3ccc(N(C)C)cc3)c(=O)n12	96	103	/	101	/
C=CCNc1ncnc2c1ncn2C1OC(CO)C(O)C1O (stereo not drawn)	40*	41	10	31*	13
CC(C)c1ccc(C(=O)NCCCN2CCN(CCCNC(=O)c3ccc(C(C)C)cc3)CC2)cc1	/	/	1.5*	/	2.0*
O=C(CCN1CCOCC1)c1ccccc1	93	92	1.2*	79	1.0*
O=C(CSc1nnc(-c2ccccc2O)o1)Oc1ccc(OCc2ccccc2)cc1	70	50	77	27*	69
CCOc1ccc2[nH]c(=O)c(CN(Cc3ccccc3)C(=O)N3CCCC3)cc2c1	/	/	88	/	82
CC1=CC(C)=Nc2ccccc2N1	97	92	93	44	95
Clc1ccc(OCc2nnc3n2N=C(c2ccc4c(c2)OCCO4)CS3)c(Cl)c1	87	77	27	38*	27
CC1CCCC(C)N1C(=O)c1cc2ncc(CCCl)cn2n1 (stereo not drawn)	/	/	99	/	101
O=C(NC(=S)Nc1nc2c(s1)CSc1ccccc1-2)c1ccccc1	87	75	75	51	84
COc1ccc(C2SCC(=O)N2CC23CC4CC(CC(C4)C2)C3)cc1 (stereo not drawn)	93	77	75	93	73
Clc1ccccc1-c1nnc2sc(-c3ccc4c(c3)OCO4)nn12	92	50	89	23*	65
CCn1c(SCc2c(Cl)cccc2Cl)nnc1-c1nn(-c2ccccc2)ccc1=O	/	/	98	/	86
Cc1ccc(-n2sc3ccccc3c2=O)cc1S(=O)(=O)N1CCCCC1	49*	74	56	1.5*	34
COc1ccc(CN(CCC(c2ccccc2)c2ccc(OC(C)C)cc2)C(=O)CCl)cc1OC (stereo not drawn)	/	/	1.5*	/	1.5*
Oc1ccccc1-c1cc(-c2ccc3c(c2)OCCO3)n[nH]1	81	49	23	17*	43
O=C(COC(=O)c1ccccc1NC(=O)c1ccco1)Nc1ccc2c(c1)OCO2	95	91	85	38*	82
SMILES	Lung fibro prol	HUVEC prolif 384	bCat KO growth	H69AR growth 86K	PTEN del growth
Cc1nnc(Sc2nc3ccccc3o2)c2ccccc12	94	80	18	6.8*	16
Cc1c(CCC(=O)O)c(=O)oc2cc3occ(-c4ccc(F)cc4)c3cc12	91	104	96	102	90
Cc1ccc(/C=N/Nc2ccnc3cc(Cl)ccc23)c(C)c1	/	/	1.3*	/	1.6*
CCOC(=O)c1c(C)[nH]c(C(=O)OCC(=O)Nc2ccc(OCC)cc2)c1C	/	/	90	/	98
CCOC(=O)c1c(Cc2cccc(Cl)c2)c[nH]c1C	/	/	91	/	104
Cc1ccc(Cl)cc1N1CCN(C(=O)c2cc3c(=O)[nH]c4ccccc4c3n2C)CC1	/	/	5.6*	/	6
O=C(Nc1ccccc1NC(=O)c1c(F)c(F)c(F)c(F)c1F)c1c(F)c(F)c(F)c(F)c1F	93	76	2.4*	101	2.6*
CCOC(=O)c1c(C)c(C(=O)Nc2cc(OC)ccc2OC)c(C)n1CC	58	55	30	95	31
CCCCCCn1c(COc2ccccc2F)nnc1SCC(=O)N1c2ccccc2NC(=O)C1(C)C	84	67	1.2*	0.8*	1.1*
CCOC(=O)C1=C(N)n2c(s/c(=C\c3cccnc3)c2=O)=C(C(=O)OCC)C1c1cccnc1 (stereo not drawn)	96	92	/	54	/
COC(=O)C1=C(C)NC(C)=C(C(=O)OC)C1c1ccc2ccccc2n1	101	92	95	100	90
O=c1oc2ccccc2c2c1C(c1ccc(Cl)cc1)Nc1ccc3ccccc3c1-2 (stereo not drawn)	/	/	73	/	76
Cc1ccccc1NS(=O)(=O)c1ccc(N2CCCC2=O)cc1	49*	63	18	26*	28
COc1ccc(C2=[N+]([O-])C(C)(C)N(O)C2C)cc1 (stereo not drawn)	/	96	91	97	92
